# Source: ChEMBL document CHEMBL1155469, “Peptide nucleic acids conjugated to short basic peptides show improved pharmacokinetics and antisense activity in adipose tissue” (J Med Chem, 2010)
# Active and inactive are the calls of the source. The calls are words filed in the database; no cut-off is given here.
# Tests used:
# Mus musculus [1] = test: Acute toxicity in Balb/C mouse assessed as reduction in body weight at 10.5 umol/kg, ip administered thrice a week for 2 weeks measured 48 hrs after last dose; type: organism-based; conditions: in vivo
# In short: (§1)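 Male Balb/c mice aged 6–8 weeks, n=4 per group, dosed i.p. with compound suspended in PBS and filter sterilized, 10 ul/g body weight. Body weight tracked throughout the live phase. Under isoflurane anaesthesia, terminal cardiac-puncture bleed; serum taken for transaminases and other chemistries. Sacrifice by cervical dislocation 48 h after last dose, with liver and spleen weighed at necropsy. Kidneys examined by histopathology.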
# Mus musculus [2] = test: Acute toxicity in Balb/C mouse assessed as reduction in body weight at 1.5 to 6.0 umol/kg, ip administered thrice a week for 2 weeks measured 48 hrs after last dose; type: organism-based; conditions: in vivo; in short: as §1
# Mus musculus [3] = test: Acute toxicity in Balb/C mouse assessed as change in spleen weight at 1.5 to 6.0 umol/kg, ip administered thrice a week for 2 weeks measured 48 hrs after last dose; type: organism-based; conditions: in vivo; in short: as §1
# Mus musculus [4] = test: Acute toxicity in Balb/C mouse assessed as change in liver weight at 1.5 to 6.0 umol/kg, ip administered thrice a week for 2 weeks measured 48 hrs after last dose; type: organism-based; conditions: in vivo; in short: as §1
# Mus musculus [5] = test: Acute toxicity in Balb/C mouse assessed as change in plasma chemistry at 1.5 to 6.0 umol/kg, ip administered thrice a week for 2 weeks measured 48 hrs after last dose; type: organism-based; conditions: in vivo; in short: as §1
# Mus musculus [6] = test: Inhibition of IR expression in Balb/C mouse kidney assessed as upregulation of IR-A transcript at 6.0 umol/kg, ip administered thrice a week for 2 weeks measured 48 hrs after last dose […]; type: functional, organism-based
# In short: (§2)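 Male Balb/c mice, n=4 per group, dosed i.p. in PBS and sacrificed 48 h after last dose. Liver, kidney and adipose tissue homogenised at once in 4 M guanidine isothiocyanate, 25 mM EDTA, 50 mM Tris-HCl pH 6. RNA purified on columns and run by fluorescence-based quantitative RT-PCR. Target transcript levels normalised to cyclophilin A and expressed relative to saline-treated controls.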
# Mus musculus [7] = test: Inhibition of IR expression in Balb/C mouse kidney assessed as upregulation of IR-A transcript at 1.5 umol/kg, ip administered thrice a week for 2 weeks measured 48 hrs after last dose […]; type: functional, organism-based; in short: as §2
# Mus musculus [8] = test: Inhibition of IR expression in Balb/C mouse kidney assessed as reduction in IR-B transcript at 6.0 umol/kg, ip administered thrice a week for 2 weeks measured 48 hrs after last dose […]; type: functional, organism-based; in short: as §2
# Mus musculus [9] = test: Inhibition of IR expression in Balb/C mouse kidney assessed as reduction in IR-B transcript at 1.5 umol/kg, ip administered thrice a week for 2 weeks measured 48 hrs after last dose […]; type: functional, organism-based; in short: as §2
# Mus musculus [10] = test: Inhibition of IR expression in Balb/C mouse adipose tissue assessed as reduction in IR-B transcript at 6.0 umol/kg, ip administered thrice a week for 2 weeks measured 48 hrs after last dose […]; type: functional; set-up: scale not given: the % may be the effect or the level left; in short: as §2
# Mus musculus [11] = test: Inhibition of IR expression in Balb/C mouse adipose tissue assessed as upregulation of IR-A transcript at 6.0 umol/kg, ip administered thrice a week for 2 weeks measured 48 hrs after last dose by […]; type: functional; set-up: scale not given: the % may be the effect or the level left; in short: as §2
# Mus musculus [12] = test: Inhibition of IR expression in Balb/C mouse liver assessed as upregulation of IR-A transcript at 6.0 umol/kg, ip administered thrice a week for 2 weeks measured 48 hrs after last dose by quantitative RT-PCR analysis
# Mus musculus [13] = test: Inhibition of IR expression in Balb/C mouse liver assessed as upregulation of IR-A transcript at 1.5 umol/kg, ip administered thrice a week for 2 weeks measured 48 hrs after last dose by quantitative RT-PCR analysis
# Mus musculus [14] = test: Acute toxicity in Balb/C mouse assessed as reduction in body weight at 33 mg/kg, ip administered thrice a week for 2 weeks measured 48 hrs after last dose; type: organism-based; set-up: dose 33 mg/kg, route intraperitoneal; conditions: in vivo; in short: as §1
# Mus musculus [15] = test: Acute toxicity in Balb/C mouse assessed as reduction in body weight at 8.5 mg/kg, ip administered thrice a week for 2 weeks measured 48 hrs after last dose; type: organism-based; set-up: dose 8.5 mg/kg, route intraperitoneal; conditions: in vivo; in short: as §1
# Mus musculus [16] = test: Acute toxicity in Balb/C mouse assessed as necrosis in kidney at 33 mg/kg, ip administered thrice a week for 2 weeks measured 48 hrs after last dose; type: organism-based; set-up: dose 33 mg/kg, route intraperitoneal; conditions: in vivo; in short: as §1
# Mus musculus [17] = test: Acute toxicity in Balb/C mouse assessed as necrosis in kidney at 8.5 mg/kg, ip administered thrice a week for 2 weeks measured 48 hrs after last dose; type: organism-based; set-up: dose 8.5 mg/kg, route intraperitoneal; conditions: in vivo; in short: as §1
# Mus musculus [18] = test: Inhibition of PTEN expression in Balb/C mouse kidney assessed as increase in mRNA levels at 8.25 mg/kg, ip administered thrice a week for 2 weeks measured 48 hrs after last dose […]; type: functional, organism-based; set-up: dose 8.25 mg/kg; in short: as §2
# Mus musculus [19] = test: Inhibition of PTEN expression in Balb/C mouse kidney assessed as increase in mRNA levels at 33 mg/kg, ip administered as single dose measured 48 hrs after last dose […]; type: functional, organism-based; set-up: dose 33 mg/kg; in short: as §2
# Mus musculus [20] = test: Inhibition of PTEN expression in Balb/C mouse adipose tissue assessed as increase in mRNA levels at 8.25 mg/kg, ip administered thrice a week for 2 weeks measured 48 hrs after last dose by […]; type: functional, organism-based; set-up: dose 8.25 mg/kg; in short: as §2
# Mus musculus [21] = test: Inhibition of PTEN expression in Balb/C mouse liver assessed as increase in mRNA levels at 8.25 mg/kg, ip administered thrice a week for 2 weeks measured 48 hrs after last dose […]; type: functional, organism-based; set-up: dose 8.25 mg/kg; in short: as §2
smiles,measurement,setting,value
Cc1cn(CC(=O)N(CCNC(=O)CN(CCNC(=O)CN(CCNC(=O)CN(CCNC(=O)CN(CCNC(=O)CN(CCNC(=O)CN(CCNC(=O)CN(CCNC(=O)[C@H](CCCCN)N(CCNC(=O)CN(CCNC(=O)CN(CCNC(=O)CN(CCNC(=O)[C@H](CCCCN)NC(=O)[C@H](CCCCN)NC(=O)[C@H](CCCCN)NC(=O)[C@H](CCCCN)NC(=O)[C@H](CCCCN)NC(=O)[C@H](CCCCN)NC(=O)[C@H](CCCCN)NC(=O)[C@@H](N)CCCCN)C(=O)Cn2cnc3c(N)ncnc32)C(=O)Cn2ccc(N)nc2=O)C(=O)Cn2ccc(N)nc2=O)C(=O)Cn2cc(C)c(=O)[nH]c2=O)C(=O)Cn2cnc3c(N)ncnc32)C(=O)Cn2ccc(N)nc2=O)C(=O)Cn2cc(C)c(=O)[nH]c2=O)C(=O)Cn2cnc3c(=O)[nH]c(N)nc32)C(=O)Cn2cc(C)c(=O)[nH]c2=O)C(=O)Cn2ccc(N)nc2=O)C(=O)Cn2ccc(N)nc2=O)CC(=O)NCCN(CC(=O)NCCN(CC(=O)NCCN(CC(=O)NCCN(CC(=O)NCCN(CC(=O)NCCN(CC(=O)NCCN(CC(=O)NCCN(CC(=O)N[C@@H](CCCCN)C(N)=O)C(=O)Cn2cnc3c(N)ncnc32)C(=O)Cn2ccc(N)nc2=O)C(=O)Cn2ccc(N)nc2=O)C(=O)Cn2cnc3c(N)ncnc32)C(=O)Cn2ccc(N)nc2=O)C(=O)Cn2cnc3c(=O)[nH]c(N)nc32)C(=O)Cn2cnc3c(=O)[nH]c(N)nc32)C(=O)Cn2ccc(N)nc2=O)c(=O)[nH]c1=O,Activity,Mus musculus [1],Toxic
same,Activity,Mus musculus [2],Non-toxic
same,Activity,Mus musculus [3],Non-toxic
same,Activity,Mus musculus [4],Non-toxic
same,Activity,Mus musculus [5],Non-toxic
same,Activity,Mus musculus [6],Active
same,Activity,Mus musculus [7],Active
same,Activity,Mus musculus [8],inactive
same,Activity,Mus musculus [9],inactive
same,Activity,Mus musculus [10],50%
same,Activity,Mus musculus [11],200%
same,Activity,Mus musculus [12],Active
same,Activity,Mus musculus [13],Active
Cc1cn(CC(=O)N(CCNC(=O)CN(CCNC(=O)[C@H](CCCCN)N(CCNC(=O)CNC(=O)[C@@H](CCCCN)NC(=O)[C@@H](CCCCN)NC(=O)[C@@H](C)NC(=O)[C@@H](CC(C)C)NC(=O)[C@@H](CCCCN)NC(=O)[C@@H](CC(C)C)NC(=O)[C@@H](C)NC(=O)[C@@H](C)NC(=O)[C@@H](CCCCN)NC(=O)[C@@H](CC(C)C)NC(=O)[C@@H](CC(C)C)NC(=O)[C@@H](CCCCN)NC(=O)[C@H](N)CCCCN)C(=O)Cn2cc(C)c(=O)[nH]c2=O)C(=O)Cn2ccc(N)nc2=O)CC(=O)NCCN(CC(=O)NCCN(CC(=O)NCCN(CC(=O)NCCN(CC(=O)NCCN(CC(=O)NCCN(CC(=O)NCCN(CC(=O)NCCN(CC(=O)NCCN(CC(=O)NCCN(CC(=O)NCCN(CC(=O)NCCN(CC(=O)NCCN(CC(=O)N[C@@H](CCCCN)C(N)=O)C(=O)Cn2cnc3c(N)ncnc32)C(=O)Cn2ccc(N)nc2=O)C(=O)Cn2cnc3c(N)ncnc32)C(=O)Cn2cc(C)c(=O)[nH]c2=O)C(=O)Cn2ccc(N)nc2=O)C(=O)Cn2cc(C)c(=O)[nH]c2=O)C(=O)Cn2cnc3c(N)ncnc32)C(=O)Cn2ccc(N)nc2=O)C(=O)Cn2cnc3c(N)ncnc32)C(=O)Cn2ccc(N)nc2=O)C(=O)Cn2cnc3c(=O)[nH]c(N)nc32)C(=O)Cn2cnc3c(N)ncnc32)C(=O)Cn2ccc(N)nc2=O)c(=O)[nH]c1=O,Activity,Mus musculus [14],Toxic
same,Activity,Mus musculus [15],Toxic
same,Activity,Mus musculus [16],Toxic
same,Activity,Mus musculus [17],Toxic
same,Activity,Mus musculus [18],inactive
same,Activity,Mus musculus [19],inactive
same,Activity,Mus musculus [20],inactive
same,Activity,Mus musculus [21],inactive
